Screening data deposited in PubChem by several laboratories.
Shown are actives, neighbours in structure and some others; about 2.1% of the full set was active somewhere.
Apaf-1 inh – inhibitors of human Apaf-1 apoptosome. O14727. reconstituted apoptosome caspase-3 activity, DEVD-Rh110 fluorescence. inhibition, % at 20 µM. 330,000 tested, 0.71% active; active = inhibition of at least 40% at 20 µM
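Material: reconstituted apoptosome with Apaf-1, cytochrome c, caspase-9, procaspase-3, dATP; medium: pH 7.5 Hepes buffer with CHAPS, BSA, DTT; also added: cytochrome c and DEVD-Rh110 substrate; timing: 30 min plus 50 min, RT; signal: Rh110 fluorescence intensity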
PP1 inh – blocks human PP1-alpha phosphatase, a PP5 counter-screen | P62136 | purified PP1alpha, OMFP fluorescence | inhibition, % at 6.7 µM | 320,000 tested, 0.9% active | AID 2235;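 active = inhibition above the mean inhibition of all tested compounds plus 3 SD, computed separately for each screening campaign, cut at about 15% in these data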
GSTO1 counter – GSTO1 inhibition, counter-screen for RBBP9 inhibitors; 300,000 tested, 1.1% active; recombinant GSTO1, activity-based probe fluorescence polarization; inhibition, % at 5.96 µM;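 active = inhibition above the campaign mean inhibition plus 3 SD, cut at about 35% in these data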
TDP2 inh – blocks human TDP2 phosphodiesterase activity; inhibition, % at 12.8 µM; O95551; recombinant TDP2, T5PNP hydrolysis, p-nitrophenol absorbance 415 nm; 370,000 tested, 0.34% active;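 active = inhibition above the mean of all tested compounds plus 3 SD, set per campaign, cut at about 25% in these data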
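Read-out basis: percent inhibition. System: recombinant human TDP2. Buffer or medium: Mg2+-containing Tris-HCl buffer, pH 7.5. Repeats: single replicate. Timing: reaction 2 h, 37 °C. Benchmarks: high control without enzyme, low control DMSO plus TDP2. Probe or stimulus: 5 mM T5PNP. Doses: 12.8 µM only. Measured by: epi absorbance of p-nitrophenol freed from T5PNP by hydrolysis.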
PP5 primary – blocks human protein phosphatase 5 activity; inhibition, % at 6.7 µM; P53041; 320,000 tested, 0.18% active; purified PP5c, OMFP substrate fluorescence; AID 1987;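 active = inhibition above the campaign's mean inhibition across all tested compounds plus 3 SD, cut at about 9.5% in these data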
Target sequence (P53041 whole entry, looked up): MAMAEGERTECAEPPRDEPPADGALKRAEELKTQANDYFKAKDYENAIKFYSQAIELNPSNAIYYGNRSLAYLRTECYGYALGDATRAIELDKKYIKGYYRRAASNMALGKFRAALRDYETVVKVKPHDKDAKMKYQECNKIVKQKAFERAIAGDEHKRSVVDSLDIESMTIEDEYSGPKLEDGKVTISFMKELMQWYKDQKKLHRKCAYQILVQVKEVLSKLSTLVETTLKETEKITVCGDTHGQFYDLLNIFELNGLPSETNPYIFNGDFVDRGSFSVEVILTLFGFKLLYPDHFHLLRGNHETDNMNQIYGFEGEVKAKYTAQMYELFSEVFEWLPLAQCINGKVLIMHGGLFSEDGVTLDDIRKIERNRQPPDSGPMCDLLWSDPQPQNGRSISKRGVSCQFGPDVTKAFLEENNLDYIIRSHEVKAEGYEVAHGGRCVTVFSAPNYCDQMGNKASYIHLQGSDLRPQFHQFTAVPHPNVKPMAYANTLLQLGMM
Hits are given with their value; n = inactive; x = no result shown.

SMILES	Apaf-1 inh	PP1 inh	GSTO1 counter	TDP2 inh	PP5 primary
CCCCN1C(=N)N([C@@H](C)CN2CCC[C@H]2CN2C(N)=NC[C@H]2CC(C)C)C[C@H]1Cc1ccccc1	n	x	x	n	x
Oc1ccc(N=C/C=C/c2cccc(Br)c2)cc1-c1nc2ccccc2s1	n	n	35.2	x	n
O=c1cc(O)nc(SC23CC4CC(CC(C4)C2)C3)[nH]1	n	15.6	n	n	n
O=C(C[n+]1cnn(CC(=O)c2ccc(Cl)cc2Cl)c1)c1ccc([N+](=O)[O-])cc1	x	17.1	n	n	n
CC[C@H](CCC(=O)N(c1ccccc1)c1ccccc1)c1ccc(C)cc1	x	x	x	n	x
COc1ccc(/C=C/c2ccc3cccc(O)c3n2)c(OC)c1OC	n	n	n	n	n
CCCCc1c(-c2ccccc2OC)ncn1Cc1ccccc1Cl	x	x	x	n	x
O=C(NCCCO)Nc1ccc2nc(-c3ccco3)c(-c3ccco3)nc2c1	57	n	66	x	n
O=C1/C(=C/c2ccccc2)SC(=S)N1CC(=O)N1CCCCC1c1cccnc1 (centres undefined)	n	16.9	n	n	n
CC(/C=N/NC(=O)Cc1cc(=O)[nH][nH]1)=C\c1ccccc1	60.0	n	n	n	n
Cc1ccccc1CNC(=O)CN1CCCc2ccccc21	x	x	x	n	x
COCCN1C(=S)N[C@@H](c2cccc(F)c2)C(C(=O)OC)=C1C	57	n	n	x	n
CC(CCc1ccccc1)NC(=O)CN1CCSc2ccccc21 (centres undefined)	n	n	36	n	n
CC1(OC(=O)c2cnc3ccccc3n2)C(=O)C=C2C=C(C3CC3)OC=C2C1=O (centres undefined)	n	n	42.6	x	n
O=C1NN(c2ccc(F)c(Cl)c2)C(=O)/C1=C\c1cccc(OC(=O)c2cccs2)c1	n	15	n	n	n
CCN(CC)C(=O)CNc1nnnn1-c1ccccc1	x	x	x	n	x
COc1ccc2sc(-c3ccccc3OC)c(-c3ccc(SC)cc3)c2c1	x	x	x	n	x
C=CCN1C(=O)[C@H](CC(=O)N2CCSCC2)[C@@]2(C(=O)OCC)CCCC=C12	x	x	x	n	x
CCCCc1c(-c2ccccc2OC)ncn1Cc1cccc(F)c1	x	x	x	n	x
Cc1cc(Cl)c(S(=O)(=O)N2CCN(c3ccc(F)cc3)CC2)cc1OCC(N)=O	n	n	n	n	n
Cc1nc2sccn2c(=O)c1S(=O)(=O)N1CCN(c2ccccc2F)CC1	x	x	x	n	x
CN(C(=S)Nc1ccccc1)c1ccccc1	n	n	n	n	n
c1ccc(OCc2nn3c(-c4ccco4)nnc3s2)cc1	n	16	n	n	n
CCOC(=O)c1sc(/N=C/c2c(O)ccc3ccccc23)cc1C	n	n	38.8	n	n
C/C(=N/Nc1ccc(C(=O)O)cc1)c1ccc(O)c(O)c1O	n	n	45	n	n
SMILES	Apaf-1 inh	PP1 inh	GSTO1 counter	TDP2 inh	PP5 primary
Cc1cccc(N2C(=O)C(O)=C(C(=O)c3cccs3)C2c2ccc(F)cc2)n1 (centres undefined)	n	n	n	n	n
COc1cc([N+](=O)[O-])cc(/C=C2/SC(=S)N(Cc3ccccc3)C2=O)c1O	x	15.5	n	n	n
COCCCNC(=O)C[C@H]1C[C@@]2(C(=O)OC)C(=C[C@H](C(C)C)O[C@@H]2C2CC2)N(Cc2ccc3c(c2)OCO3)C1=O	x	x	x	n	x
Cc1ccc(C(=O)N2CCC(Oc3cccnc3)CC2)cc1	x	x	x	n	x
Cc1ccc(O)c(-c2cc(C(=O)Nc3ccc(S(=O)(=O)N4CC(C)OC(C)C4)cc3)[nH]n2)c1 (centres undefined)	n	n	n	n	n
CCS(=O)(=O)NCc1ccc2c(c1)cc(C)n2C	n	n	n	n	n
CN(C)c1ccc(C=Nc2ccccc2)cc1	n	n	n	n	n
COC(=O)C1=C(C)N(Cc2ccc(F)cc2)C(=S)NC1c1ccccc1 (centres undefined)	x	x	x	n	x
c1ccc(-c2nn(Cc3ncco3)c3ccccc23)cc1	x	x	x	n	x
COCCCNC(=O)CSc1nnc(-c2cccnc2)n1C1CCCCC1	x	x	x	n	x
COC(=O)C1=C(C)N(Cc2ccccc2C(F)(F)F)C(=NCc2cc(OC)c(OC)c(OC)c2)NC1c1cccc(F)c1 (centres undefined)	x	x	x	n	x
CCC1CSC(Nc2ccc(C(=O)/C=C/c3ccc(Br)cc3)cc2)=N1 (centres undefined)	n	15.2	n	n	n
O=C(/C=C/c1ccc(NC(=O)c2ccccc2-c2ccccc2C(=O)O)cc1)c1ccccc1	n	17.2	n	n	n
CC1CC/C(=C\c2ccc3c(c2)OCO3)C(=O)/C1=C/c1ccc2c(c1)OCO2 (centres undefined)	n	16.5	n	n	n
CCOc1ccccc1C1NC(=O)c2ccccc2N1 (centres undefined)	x	x	x	n	x
S=c1[nH]nc(-c2cc(-c3ccccc3)n[nH]2)n1N=Cc1cccc(Oc2ccccc2)c1	x	x	x	n	x
c1ccc(-c2ccc(C(c3ccccc3)n3ccnc3)cc2)cc1 (centres undefined)	x	16	n	n	n
O=C(N/N=C\c1ccc([N+](=O)[O-])o1)C1COc2ccccc2O1 (centres undefined)	n	n	n	n	n
COc1ccc(OC)c(/C=N\NC(=O)c2ccc(-c3ccccc3)cc2)c1	n	x	x	n	x
COC(=O)[C@]12C[C@H](CC(=O)NCCc3ccccc3OC)C(=O)N(CCC3=CCCCC3)C1=C[C@H](C(C)(C)C)O[C@@H]2C	x	x	x	n	x
CCCCCn1c(SCc2ccncc2)nc2cc(C(=O)NCc3ccco3)ccc2c1=O	n	16	n	n	n
C=CCn1c(=NC(=O)c2cc(-c3cccs3)nc3ccccc23)sc2cc(S(N)(=O)=O)ccc21	n	16.1	n	n	n
Cc1nnsc1NC(=O)OCc1ccc(C(F)(F)F)cc1	n	17	n	n	n
CCC(=O)Nc1ccc2c(c1)C(=O)N(C)[C@@H]1CC[C@@H](CC(=O)NCCN3CCCCC3)O[C@H]1CO2	x	x	x	n	x
O=C1CNC(=S)N1CCc1ccc(O)c(O)c1	n	n	60.5	n	n
SMILES	Apaf-1 inh	PP1 inh	GSTO1 counter	TDP2 inh	PP5 primary
Cc1ccccc1N1CCN(C(=O)CCn2nnc3ccccc32)CC1	x	x	x	n	x
CCOC(=O)C1CCN(S(=O)(=O)c2ccc3c(c2)CC(=O)N3C)CC1	n	n	n	25	n
CC(C)C(=O)N(c1ccc2oc(=O)sc2c1)S(=O)(=O)c1cccs1	n	n	n	n	n
O=C(COC(=O)Cc1ccc(Cl)cc1)Nc1ccccc1-c1ccccc1	n	n	36.4	n	n
COc1cccc(C(=O)N[C@@H](Cc2cccnc2)C(=O)N2CCC[C@H]2C(=O)NCc2ccccc2)c1	x	x	x	n	x
COC/C=C/C1=CC2=CC(=O)C(C)(OC(=O)c3cnc4ccccc4n3)C(=O)C2=CN1C1CCCCC1 (centres undefined)	n	n	35.5	x	n
CSc1ccc(CCNC(=O)Cn2ncc3c([nH]c4ccccc43)c2=O)cc1	n	n	n	n	n
Cc1ccccc1C[n+]1cccc2ccccc21	n	n	n	n	n
O=c1c2ccc(Cl)cc2nc(-c2cccc(C(F)(F)F)c2)n1O	n	16.4	n	n	n
CC(=O)NCC(=O)OCN1C(=O)c2ccccc2C1=O	n	n	36.0	n	n
